Publication PMC6722387 (Cellular and Molecular Gastroenterology and Hepatology, 2019)

Key:
[1] = system: human iPS-IECMs; experiment: Determination of Fg value; type: in vitro ADME; details: 3 μM MDZ apical, 60-minute incubation
Method in brief: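 Monolayers on inserts were preincubated 10 min at 37°C in HBSS with 10 mM HEPES, pH 7.4. Apical: 3 μM midazolam in HBSS; basolateral: HBSS with 0.1% DMSO. After 60 min at 37°C, both chambers and the twice-washed cells were collected into acetonitrile/ethanol (7:3) with candesartan internal standard. Midazolam and 1′-OH midazolam were quantified by UPLC-MS/MS. Fg was derived from summed metabolite across all compartments plus basolateral and cellular midazolam.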

[2] = system: human intestinal tissue; details: human intestinal tissue / human in vivo; cited from earlier work
[3] = system: human iPS-IECMs; experiment: LY permeability test across human iPS-IECMs; type: in vitro ADME; details: Ad-LacZ- and Ad-TF-transduced cells; apical to basolateral; 60 μM LY, 70 min, 37°C

## Cc1ncc2n1-c1ccc(Cl)cc1C(c1ccccc1F)=NC2 [MDZ, midazolam]
[1]
  Fg (fraction passing the gut wall): 0.73
[2]
  Fg (fraction passing the gut wall): 0.57

## LY CH Dipotassium Salt
[3]
  Lucifer yellow (LY) Papp: approximately 0.44 ×10^–6 cm/s
